Test results published in ChEMBL document CHEMBL3779764, “Identification and Structure-Activity Relationships of Diarylhydrazides as Novel Potent and Selective Human Enterovirus Inhibitors” (J Med Chem, 2016).

What was measured:
Enterovirus A71 [1] = test: Antiviral activity against Human enterovirus 71 infected in monkey African green Vero cells by MTS-based CPE reduction assay; format: functional, organism-based
Method in brief: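 Vero cells (5 × 10^5) seeded, then given serial compound dilutions plus 100 TCID50 EV71. Incubated at 37 °C for 24-36 h until complete CPE in the virus-infected, compound-free control. Viability read by MTS/PMS at 498 nm. EC50 is the concentration inhibiting virus-induced CPE by 50%. At least three repeats.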

Enterovirus A71 [2] = test: Antiviral activity against Enterovirus 71 infected in human RD cells after 24 to 36 hrs by MTS-based CPE reduction assay; format: functional, organism-based
Method in brief: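 RD cells given serial compound dilutions with EV71. Incubated at 37 °C for 24-36 h until full CPE in the virus control. Viability read by MTS/PMS at 498 nm. EC50 is the concentration giving 50% inhibition of virus-induced CPE. At least three independent experiments.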

[3] = Cytotoxicity against african green monkey Vero cells assessed as reduction in cell viability after 24 to 36 hrs by MTS-based CPE reduction assay; details: chlorocebus sabaeus
Method in brief: (§1)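 Noninfected Vero or RD cells exposed to serial compound dilutions under the CPE-assay conditions (37 °C, 24-36 h). Viability measured by MTS/PMS absorbance at 498 nm. CC50 is the concentration causing 50% death of noninfected cells.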

[4] = Selectivity index, ratio of CC50 for african green monkey Vero cells to EC50 for Enterovirus 71; format: toxicity, cell-based; details: read-out: Ratio CC50/EC50
Method in brief: (§2)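 Selectivity index is CC50/EC50, both taken from MTS-based CPE reduction assays in the same cell line (Vero or RD).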

RD = test: Cytotoxicity against human RD cells assessed as reduction in cell viability after 24 to 36 hrs by MTS-based CPE reduction assay; format: functional; method in brief: as §1
[5] = Selectivity index, ratio of CC50 for human RD cells to EC50 for Enterovirus 71; format: toxicity, cell-based; details: read-out: Ratio CC50/EC50; method in brief: as §2
Coxsackievirus B1 = test: Antiviral activity against Human coxsackievirus B1 infected in african green monkey Vero cells after 24 to 36 hrs by MTS-based CPE reduction assay; format: functional, organism-based; details: Enterovirus B
Method in brief: (§3)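 Vero cells infected with the coxsackievirus B serotype in the presence of serial compound dilutions. CPE reduction read by MTS/PMS absorbance at 498 nm after 24-36 h at 37 °C. EC50 is the concentration giving 50% CPE inhibition. Mean ± standard deviation of at least three independent experiments.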

Coxsackievirus B2 = test: Antiviral activity against Human coxsackievirus B2 infected in african green monkey Vero cells after 24 to 36 hrs by MTS-based CPE reduction assay; format: functional, organism-based; details: Enterovirus B; method in brief: as §3
Coxsackievirus B3 = test: Antiviral activity against Human coxsackievirus B3 infected in african green monkey Vero cells after 24 to 36 hrs by MTS-based CPE reduction assay; format: functional, organism-based; details: Enterovirus B; method in brief: as §3
Coxsackievirus B4 = test: Antiviral activity against Human coxsackievirus B4 infected in african green monkey Vero cells by after 24 to 36 hrs MTS-based CPE reduction assay; format: functional, organism-based; details: Enterovirus B; method in brief: as §3
Coxsackievirus B5 = test: Antiviral activity against Human coxsackievirus B5 infected in african green monkey Vero cells after 24 to 36 hrs by MTS-based CPE reduction assay; format: functional, organism-based; details: Enterovirus B; method in brief: as §3
Coxsackievirus B6 = test: Antiviral activity against Human coxsackievirus B6 infected in african green monkey Vero cells after 24 to 36 hrs by MTS-based CPE reduction assay; format: functional, organism-based; details: Enterovirus B; method in brief: as §3
[6] = Enterovirus A, Vero, read-out: EC50
[7] = Enterovirus A, RD, read-out: EC50

| SMILES | CC50 [3] [µM] | EC50 (Enterovirus A71 [1]; [6]) [µM] | selectivity ratio [4] | EC50 (Enterovirus A71 [2]; [7]) [µM] | CC50 (RD) [µM] | selectivity ratio [5] | also measured |
| --- | --- | --- | --- | --- | --- | --- | --- |
| O=C(NNc1c(Cl)cccc1Cl)c1cccc(Cl)c1 | – | – | – | – | – | – | EC50 (Enterovirus A71 [1]; vero): Not Active; EC50 (Enterovirus A71 [2]; rd): Not Active |
| Cc1ccc(C(=O)NNc2c(Cl)cccc2Cl)cc1 | > 271 | 1.28 | > 212 | 0.96 | > 271 | > 281 | – |
| O=C(NNc1c(Cl)cccc1Cl)c1ccccn1 | – | > 100 | – | > 100 | – | – | – |
| CCOc1ccc(C(=O)NNc2c(Cl)cccc2Cl)cc1 | > 246 | 0.33 | > 746 | 0.37 | > 246 | > 665 | – |
| CCc1ccc(C(=O)NNc2c(Cl)cccc2Cl)cc1 | > 259 | 0.94 | > 275 | 1.68 | > 259 | > 154 | – |
| CCc1ccc(C(=O)NNc2c(Br)cccc2Br)cc1 | > 201 | 0.93 | > 216 | 1.58 | > 201 | > 127 | – |
| Cc1cccc(C)c1NNC(=O)c1ccc(C(C)(C)C)cc1 | 166 | 0.17 | 978 | 0.42 | 188 | 454 | EC50 (Coxsackievirus B1): 0.0016 µM; EC50 (Coxsackievirus B2): 0.0016 µM; EC50 (Coxsackievirus B3): 0.09 µM; EC50 (Coxsackievirus B4): 5.62 µM; EC50 (Coxsackievirus B5): 3.19 µM; EC50 (Coxsackievirus B6): 0.56 µM |
| COc1ccc(C(=O)NNc2c(F)cccc2F)cc1 | > 288 | 74 | > 3.9 | > 100 | – | – | – |
| O=C(NNc1c(Cl)cccc1Cl)c1ccccc1 | – | > 100 | – | > 100 | – | – | – |
| COc1ccccc1C(=O)NNc1c(Cl)cccc1Cl | – | > 100 | – | > 100 | – | – | – |
| O=C(NNc1c(Cl)cccc1Cl)c1ccc(Br)cc1 | – | – | – | – | – | – | EC50 (Enterovirus A71 [1]; vero): Not Active; EC50 (Enterovirus A71 [2]; rd): Not Active |
| O=C(NNc1c(Br)cccc1Br)c1ccccc1 | > 216 | 0.86 | > 251 | 2.43 | > 216 | > 89.1 | – |
| CCCc1ccc(C(=O)NNc2c(C)cccc2C)cc1 | > 283 | 0.95 | > 298 | 2.64 | > 283 | > 107 | – |
| O=C(NNc1c(Cl)cccc1Cl)c1ccc([N+](=O)[O-])cc1 | – | – | – | – | – | – | EC50 (Enterovirus A71 [1]; vero): Not Active; EC50 (Enterovirus A71 [2]; rd): Not Active |
| N#Cc1ccc(C(=O)NNc2c(Cl)cccc2Cl)cc1 | – | – | – | – | – | – | EC50 (Enterovirus A71 [1]; vero): Not Active; EC50 (Enterovirus A71 [2]; rd): Not Active |
| CCOc1ccc(C(=O)NNc2c(F)cccc2F)cc1 | > 274 | 66.7 | > 4.1 | > 100 | – | – | – |
| CCOc1ccc(NNC(=O)c2c(Cl)cccc2Cl)cc1 | – | > 100 | – | > 100 | – | – | – |
| COc1ccc(C(=O)NNc2c(Br)cccc2Br)cc1 | > 200 | 3.32 | > 60.2 | 2.63 | > 200 | > 76.1 | – |
| Cc1ccc(C(=O)NNc2c(C)cccc2Cl)cc1 | > 291 | 13 | > 22.5 | 26.9 | > 291 | > 10.8 | – |
| Cc1cccc(C)c1NNC(=O)c1ccc(N(C)C)cc1 | > 282 | 0.29 | > 974 | 0.69 | > 282 | > 411 | – |
| CCCc1ccc(C(=O)NNc2c(C)cccc2Cl)cc1 | 80.2 | 0.92 | 87.2 | 2.16 | 113 | 52.4 | – |
| O=C(NNc1c(Cl)cccc1Cl)c1ccc(Cl)cc1 | – | > 100 | – | > 100 | – | – | – |
| Cc1cccc(Cl)c1NNC(=O)c1ccc(C(C)(C)C)cc1 | 49.2 | 0.79 | 62.3 | 0.97 | 63.2 | 65.1 | – |
| O=C(NNc1c(Cl)cccc1Cl)c1cccs1 | – | > 100 | – | > 100 | – | – | – |

| SMILES | CC50 [3] [µM] | EC50 (Enterovirus A71 [1]; [6]) [µM] | selectivity ratio [4] | EC50 (Enterovirus A71 [2]; [7]) [µM] | CC50 (RD) [µM] | selectivity ratio [5] | also measured |
| --- | --- | --- | --- | --- | --- | --- | --- |
| Cc1ccc(C(=O)NNc2c(Br)cccc2Br)cc1 | 146 | 10.8 | 13.5 | 24.7 | 163 | 6.6 | – |
| CC(C)(C)c1ccc(C(=O)NNc2c(F)cccc2F)cc1 | 150 | 2.19 | 68.4 | 4.27 | 184 | 43 | – |
| COc1ccccc1C(=O)NNc1c(Br)cccc1Br | 109 | 54.2 | 2 | > 100 | – | – | – |
| CCCc1ccc(C(=O)NNc2c(F)cccc2F)cc1 | > 276 | 27.4 | > 10.1 | 51.4 | > 276 | > 5.4 | – |
| CCc1cccc(CC)c1NNC(=O)c1ccc(C(C)(C)C)cc1 | – | > 100 | – | > 100 | – | – | – |
| CCCc1ccc(C(=O)NNc2c(Cl)cccc2Cl)cc1 | > 248 | 0.42 | > 589 | 0.44 | > 248 | > 562 | – |
| CCc1ccc(C(=O)NNc2c(C)cccc2Cl)cc1 | 81.7 | 6.37 | 12.8 | 10.5 | 105 | 10 | – |
| O=C(NNc1c(Cl)cccc1Cl)c1ccc(F)cc1 | – | – | – | – | – | – | EC50 (Enterovirus A71 [1]; vero): Not Active; EC50 (Enterovirus A71 [2]; rd): Not Active |
| COc1ccc(C(=O)NNc2c(Cl)cccc2Cl)cc1 | > 257 | 0.68 | > 378 | 1.36 | > 257 | > 189 | – |
| CC(C)(C)c1ccc(C(=O)NNc2c(Cl)cccc2Cl)cc1 | 30.8 | 0.47 | 65.6 | 0.85 | 36.7 | 43.2 | – |
| COc1ccc(C(=O)NNc2c(C)cccc2Cl)cc1 | > 275 | 5.74 | > 47.9 | 15.4 | > 275 | > 17.9 | – |
| CC(C)c1cccc(C(C)C)c1NNC(=O)c1ccc(C(C)(C)C)cc1 | – | > 100 | – | > 100 | – | – | – |
| COc1ccc(C(=O)NNc2c(C)cccc2C)cc1 | > 296 | 12.3 | > 24 | 29 | > 296 | > 10.2 | – |
| COc1cccc(OC)c1NNC(=O)c1ccc(C(C)(C)C)cc1 | > 244 | 10.4 | > 23.4 | 27.4 | > 244 | > 8.9 | – |
| CCOc1ccc(C(=O)NNc2c(C)cccc2Cl)cc1 | > 262 | 0.39 | > 673 | 0.82 | > 262 | > 319 | – |
| CCc1ccc(C(=O)NNc2c(C)cccc2C)cc1 | 135 | 1.57 | 86.2 | 2.75 | 164 | 59.7 | – |
| CN(C)c1ccc(C(=O)NNc2c(F)cccc2F)cc1 | > 275 | 17.9 | > 15.3 | 23.5 | > 275 | > 11.7 | – |
| Cc1ccc(C(=O)NNc2c(C)cccc2C)cc1 | > 315 | 5.31 | > 59.2 | 13.6 | > 315 | > 23.2 | – |
| Cc1cccc(Cl)c1NNC(=O)c1ccc(N(C)C)cc1 | 92.8 | 0.28 | 332 | 0.16 | 106 | 682 | – |
| CCOc1ccc(C(=O)NNc2c(Cl)cc(Cl)cc2Cl)cc1 | – | > 100 | – | > 100 | – | – | – |
| CCOc1ccc(C(=O)NNc2c(Br)cccc2Br)cc1 | > 193 | 0.37 | > 522 | 0.53 | > 193 | > 362 | – |
| CSc1ccc(C(=O)NNc2c(C)cccc2Cl)cc1 | 107 | 6.13 | 17.4 | 15.4 | 134 | 8.7 | – |
| CCCc1ccc(C(=O)NNc2c(Br)cccc2Br)cc1 | > 194 | 3.54 | > 54.8 | 4.62 | > 194 | > 42 | – |
